Test results from ChEMBL document CHEMBL1153564 (Antimicrob Agents Chemother, 2008).
In brackets after ≈: the same amount, converted by molar mass. Activity calls are given as the source filed them. No cut-off for these calls is given here. Starred links: 1 amine or outer side, 2 acyl side, 3 side chain; linkers in the order of their positions; H or OH if unused. Positions of bridges follow the written chain, without caps; N, C: chain ends. Non-standard residues stand in square brackets, D forms with d. Residues, ends and D or L forms follow the SMILES beside them. *: point of attachment. pTerphenylCO(4''-OnC5H11) = CCCCCOc1ccc(-c2ccc(-c3ccc(C(=O)*)cc3)cc2)cc1; Orn(4R-OH,5R-OH) = O=C([C@H](C[C@@H](O)[C@@H](O)N[*:3])N[*:1])[*:2]; hTyr(3S-OH,4S-OH) = N[C@H](C(=O)O)[C@H](O)[C@@H](O)c1ccc(O)cc1; Pro(3S-OH,4S-Me) = C[C@H]1CN[C@H](C(=O)O)[C@H]1O; Hyp = O=C(O)[C@@H]1C[C@@H](O)CN1

How the values were obtained:
Candida albicans [1] = assay: Antifungal activity against Candida albicans K-1 infected in neutropenic ICR/Swiss mouse candidiasis model assessed as prolongation of fungal growth suppression at 20 mg/kg, ip administered 2 hrs postinfection as single dose by time-kill assay; assay type: functional; settings: route intraperitoneal
Method in brief: (§1)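 Single ip dose (20, 5 or 1.25 mg/kg) given 2 h after iv infection of neutropenic mice with K-1. Three treated and three control mice were sampled at intervals over 96 h for kidney CFU. PAFE is the time for treated burden to rise 1 log10 after serum levels fall below MIC, minus the same time in controls. Free drug was taken as 1%.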

Serum = assay: Fraction unbound in Candida glabrata 5376-infected neutropenic ICR/Swiss mouse serum at 1.25 mg/kg, ip administered 2 hrs postinfection as single dose; assay type: ADME, organism-based; design: dose 1.25 mg/kg, route intraperitoneal; settings: in vivo
Nakaseomyces glabratus [2] = assay: Antifungal activity against Candida glabrata 33609 infected in neutropenic ICR/Swiss mouse candidiasis model assessed as fungal count per kidney administered 2 hrs postinfection measured up to 48 hrs; assay type: functional
Method in brief: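 Female ICR/Swiss mice (23–27 g) made neutropenic with cyclophosphamide s.c. (150 mg/kg day −4, 100 mg/kg day −1, 100 mg/kg day +2). Infected by tail vein with 0.1 ml inoculum (~6.1 log10 CFU/ml). Kidneys of untreated mice were homogenised and plated on SDA for 24 h at 35°C. Growth over 48 h is given as log10 CFU/kidney.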

Candida tropicalis [3] = assay: Antifungal activity against Candida tropicalis 98-234 assessed as partial growth inhibition after 24 hrs by CLSI end point method; assay type: functional; settings: 98-234, 24 h
Candida albicans [4] = assay: Antifungal activity against Candida albicans K-1 assessed as complete growth inhibition after 24 hrs by CLSI end point method; assay type: functional; settings: K-1, 24 h
Method in brief: (§2)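 CLSI M27-A2 broth dilution. Two end points read against the drug-free control well: partial inhibition (CLSI end point) and complete inhibition. Run in duplicate on four separate occasions; value is the mean. Drug stock in DMSO, diluted in 0.9% NaCl.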

Nakaseomyces glabratus [5] = assay: Antifungal activity against Candida glabrata 33609 assessed as complete growth inhibition after 24 hrs by CLSI end point method; assay type: functional; settings: Nakaseomyces glabratus, 33609, 24 h; method in brief: as §2
Candida albicans [6] = assay: Antifungal activity against Candida albicans K-1 infected in neutropenic ICR/Swiss mouse candidiasis model assessed as dose required for 1-log10 reduction in […] per kidney administered intraperitoneally every 24 hrs up to 4 days measured per 96 hrs; assay type: functional
Method in brief: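 Neutropenic mice were infected iv with C. albicans K-1 2 h before therapy. Total doses of 1.25, 5, 20, 80 and 320 mg/kg/96 h were split into 1, 2, 4 or 6 ip doses (q96h, q48h, q24h, q16h), three mice per regimen. Effect is the log10 CFU/kidney relative to untreated controls at 96 h. Static and 1-log doses were taken from a Hill model fit.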

[7] = AUC (0 to infinity) in serum of neutropenic ICR/Swiss mouse candidiasis model at 5 mg/kg, ip by reverse-phase high-pressure liquid chromatography; assay type: ADME, organism-based; design: time infinity, dose 5 mg/kg, route intraperitoneal
Method in brief: (§3)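 Single ip dose in 0.2 ml to infected neutropenic mice. Serum from groups of three isoflurane-anaesthetised mice at 1, 4, 8, 12, 24 and 48 h, stored −80°C. Drug measured by reverse-phase HPLC with fluorescence detection against loratadine internal standard (calibration 10–50,000 ng/ml). Noncompartmental analysis; AUC by trapezoidal rule.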

[8] = AUC (0 to infinity) in serum of neutropenic ICR/Swiss mouse candidiasis model at 80 mg/kg, ip by reverse-phase high-pressure liquid chromatography; assay type: ADME, organism-based; design: time infinity, dose 80 mg/kg, route intraperitoneal; method in brief: as §3
Nakaseomyces glabratus [9] = assay: Antifungal activity against Candida glabrata 5376 infected in neutropenic ICR/Swiss mouse candidiasis model assessed as reduction of […] in kidney at 20 mg/kg, ip administered 2 hrs postinfection as single dose measured after 96 hrs post dosing by time-kill assay; assay type: functional, organism-based; design: dose 20 mg/kg
Method in brief: (§4)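 Neutropenic mice were infected i.v. and 2 h later given a single i.p. dose (1.25, 5 or 20 mg/kg). Groups of three treated and three control mice were killed at intervals over 96 h, and kidney CFU were counted on SDA (limit 100 CFU/ml). The post-antifungal effect is t − c: the time for a 1 log10 CFU/kidney increase once serum levels fall below the MIC in treated mice, minus the same time in controls.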

Nakaseomyces glabratus [10] = assay: Antifungal activity against Candida glabrata 570 infected in neutropenic ICR/Swiss mouse candidiasis model assessed as dose required to maintain […] of 1.83 +/- 0.54 log10CFU per kidney administered intraperitoneally every 24 hrs up to 4 days measured per 24 hrs; assay type: functional
Candida albicans [11] = assay: Antifungal activity against Candida albicans K-1 infected in neutropenic ICR/Swiss mouse candidiasis model assessed as suppression of fungal regrowth at 1.25 mg/kg, ip administered 2 hrs postinfection as single dose by time-kill assay; assay type: functional, organism-based; design: dose 1.25 mg/kg
Method in brief: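 Single ip dose of 1.25, 5 or 20 mg/kg given 2 h after iv infection of neutropenic mice. Groups of 3 treated and 3 control mice sampled at 1–24 h intervals over 96 h. Kidney homogenates plated on SDA, 24 h at 35°C. PAFE = time for treated burden to rise 1 log10 CFU/kidney after serum level fell below MIC, minus the same time in controls.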

Candida tropicalis [12] = assay: Antifungal activity against Candida tropicalis 98-234 assessed as complete growth inhibition after 24 hrs by CLSI end point method; assay type: functional; settings: 98-234, 24 h
Mus musculus = assay: Cmax in serum of neutropenic ICR/Swiss mouse candidiasis model at 20 mg/kg, ip up to 4 hrs by reverse-phase high-pressure liquid chromatography; assay type: ADME, organism-based; design: dose 20 mg/kg, route intraperitoneal; settings: in vivo
Method in brief: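 Infected neutropenic ICR/Swiss mice given single ip doses (5, 20 or 80 mg/kg; 0.2 ml); serum from three isoflurane-anaesthetised mice at 1, 4, 8, 12, 24 and 48 h, stored at −80°C, assayed by reverse-phase HPLC with fluorescence detection, loratadine internal standard, linear 10–50,000 ng/ml. Noncompartmental analysis; half-life by nonlinear least squares.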

Candida albicans [13] = assay: Antifungal activity against Candida albicans K-1 infected in neutropenic ICR/Swiss mouse candidiasis model assessed as reduction of […] in kidney at 20 mg/kg, ip administered 2 hrs postinfection as single dose measured within 1 to 4 hrs post dosing by time-kill assay; assay type: functional, organism-based; design: dose 20 mg/kg; method in brief: as §1
Nakaseomyces glabratus [14] = assay: Antifungal activity against Candida glabrata 35315 assessed as partial growth inhibition after 24 hrs by CLSI end point method; assay type: functional; settings: Nakaseomyces glabratus, 35315, 24 h
Method in brief: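 Two end points were read against the drug-free control well: partial growth inhibition (the CLSI end point) and complete inhibition. Run in duplicate on four separate occasions; the value is the mean. Drug stock was made in DMSO and diluted in 0.9% NaCl.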

Nakaseomyces glabratus [15] = assay: Antifungal activity against Candida glabrata 5376 infected in neutropenic ICR/Swiss mouse candidiasis model assessed as prolongation of fungal growth suppression at 5 mg/kg, ip administered 2 hrs postinfection as single dose by time-kill assay; assay type: functional; settings: route intraperitoneal; method in brief: as §4
Nakaseomyces glabratus [16] = assay: Antifungal activity against Candida glabrata 5376 infected in neutropenic ICR/Swiss mouse candidiasis model assessed as reduction of […] in kidney at 5 mg/kg, ip administered 2 hrs postinfection as single dose measured after 96 hrs post dosing by time-kill assay; assay type: functional, organism-based; design: dose 5 mg/kg; method in brief: as §4
Nakaseomyces glabratus [17] = assay: Antifungal activity against Candida glabrata 32930 infected in neutropenic ICR/Swiss mouse candidiasis model assessed as fungal count per kidney administered 2 hrs postinfection measured up to 48 hrs; assay type: functional
Method in brief: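 Untreated neutropenic mice infected via the tail vein (inoculum about 6.1 log10 CFU/ml, 0.1 ml). Growth is the rise in kidney CFU over 48 h. Kidneys were homogenised, serially diluted 1:10 and plated on SDA for 24 h at 35°C. Mean of three mice.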

CCCCCOc1ccc(-c2ccc(-c3ccc(C(=O)N[C@H]4C[C@@H](O)[C@@H](O)NC(=O)[C@@H]5[C@@H](O)[C@@H](C)CN5C(=O)[C@H]([C@@H](C)O)NC(=O)[C@H]([C@H](O)[C@@H](O)c5ccc(O)cc5)NC(=O)[C@@H]5C[C@@H](O)CN5C(=O)[C@H]([C@@H](C)O)NC4=O)cc3)cc2)cc1 [ANIDULAFUNGIN] ({pTerphenylCO(4''-OnC5H11)}-[Orn(4R-OH,5R-OH)]T[Hyp][hTyr(3S-OH,4S-OH)]T[Pro(3S-OH,4S-Me)]; lactam 1-C)
Activity (Candida albicans [1]): >96 h
Fu (Serum): 1%
log10cfu (Nakaseomyces glabratus [2]): 2.37
MIC (Candida tropicalis [3]): 0.015 µg/mL (≈ 0.0132 µM)
MIC (Candida albicans [4]): 0.12 µg/mL (≈ 0.105 µM)
MIC (Nakaseomyces glabratus [5]): 0.12 µg/mL (≈ 0.105 µM)
Activity (Candida albicans [6]): 8.1 mg/kg
AUC(0-inf) [7]: 96 µg·h/mL
AUC(0-inf) [8]: 1980 µg·h/mL
Activity (Nakaseomyces glabratus [9]): Active
Activity (Nakaseomyces glabratus [10]): 1.97 mg/kg
Activity (Candida albicans [11]): Active
MIC (Candida tropicalis [12]): 0.12 µg/mL (≈ 0.105 µM)
Cmax (Mus musculus): 24000 ng/mL
Activity (Candida albicans [13]): Active
MIC (Nakaseomyces glabratus [14]): 0.25 µg/mL (≈ 0.219 µM)
Activity (Nakaseomyces glabratus [15]): 19 h
Activity (Nakaseomyces glabratus [16]): Active
log10cfu (Nakaseomyces glabratus [17]): 1.29
